Source: ChEMBL document CHEMBL1155297, “Synthesis, antimicrobial and antioxidant activities of substituted pyrazoles, isoxazoles, pyrimidine and thioxopyrimidine derivatives” (2009)

System: Aspergillus niger
Test: Antifungal activity against Aspergillus niger NCIM 596 at 100 ug/disk after 48 hrs by agar disk diffusion method
Assay type: functional
Details: NCIM 596, 48 h, read-out: IZ
Summary of the method: (§1)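 Fungal disc diffusion on nutrient agar plates pre-inoculated with each fungus. 6 mm sterile paper discs carried the compound in DMSO at the stated amount per disc. Plates were held at 37 °C, and inhibition-zone diameter was measured after 48 h. Values are the mean of three independent triplicate readings.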
Work on `Cc1ccc(S(=O)(=O)CC(C2C(N)=NC(=S)N=C2N)S(=O)(=O)c2ccc(C)cc2)cc1` (stereo not drawn) yielded a zone of inhibition at 100 µg/disc of 17 mm.
With `N=C1ON=C(N)C1C(CC(=O)c1ccccc1)C(=O)c1ccccc1` (stereo not drawn) the zone of inhibition at 100 µg/disc was 27 mm.
Compound `Cc1ccc(C(=O)CC(C(=O)c2ccc(C)cc2)C2C(=N)ON=C2N)cc1` (stereo not drawn) has a zone of inhibition at 100 µg/disc of 24 mm.

System: Fusarium solani
Test: Antifungal activity against Fusarium solani NCIM 1330 at 200 ug/disk after 48 hrs by agar disk diffusion method
Assay type: functional
Details: NCIM 1330, 48 h, read-out: IZ
Summary of the method: as §1
With `Cc1ccc(S(=O)(=O)CC(C2C(N)=NC(=S)N=C2N)S(=O)(=O)c2ccc(C)cc2)cc1` (stereo not drawn) the zone of inhibition at 200 µg/disc was 21 mm.
`N=C1ON=C(N)C1C(CC(=O)c1ccccc1)C(=O)c1ccccc1` (stereo not drawn) gave a zone of inhibition at 200 µg/disc of 31 mm.
With `Cc1ccc(C(=O)CC(C(=O)c2ccc(C)cc2)C2C(=N)ON=C2N)cc1` (stereo not drawn) the zone of inhibition at 200 µg/disc was 34 mm.

System: Curvularia lunata
Test: Antifungal activity against Curvularia lunata NCIM 716 at 100 ug/disk after 48 hrs by agar disk diffusion method
Assay type: functional
Details: NCIM 716, 48 h, read-out: IZ
Summary of the method: as §1
Compound `Cc1ccc(S(=O)(=O)CC(C2C(N)=NC(=S)N=C2N)S(=O)(=O)c2ccc(C)cc2)cc1` (stereo not drawn) has a zone of inhibition at 100 µg/disc of 21 mm.
Compound `N=C1ON=C(N)C1C(CC(=O)c1ccccc1)C(=O)c1ccccc1` (stereo not drawn) has a zone of inhibition at 100 µg/disc of 30 mm.
In the case of `Cc1ccc(C(=O)CC(C(=O)c2ccc(C)cc2)C2C(=N)ON=C2N)cc1` (stereo not drawn), the zone of inhibition at 100 µg/disc is reported as 31 mm.

System: Bacillus subtilis
Test: Antibacterial activity against Bacillus subtilis NCIM 2063 at 100 ug/disk after 24 hrs by agar disk diffusion method
Assay type: functional
Details: NCIM 2063, 24 h, read-out: IZ
Summary of the method: (§2)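 Agar disc diffusion on nutrient agar plates pre-inoculated with each bacterium. Sterile 6 mm filter-paper discs were moistened with compound in DMSO at the stated per-disc amount. Plates were incubated at 37 °C, and the growth-inhibition zone diameter was read after 24 h. Each determination was run in triplicate, and the mean of three independent readings is reported.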
In the case of `Cc1ccc(S(=O)(=O)CC(C2C(N)=NC(=S)N=C2N)S(=O)(=O)c2ccc(C)cc2)cc1` (stereo not drawn), the zone of inhibition at 100 µg/disc is reported as 20 mm.
`N=C1ON=C(N)C1C(CC(=O)c1ccccc1)C(=O)c1ccccc1` (stereo not drawn) gave a zone of inhibition at 100 µg/disc of 24 mm.
`Cc1ccc(C(=O)CC(C(=O)c2ccc(C)cc2)C2C(=N)ON=C2N)cc1` (stereo not drawn) showed a zone of inhibition at 100 µg/disc of 26 mm.

System: Bacillus subtilis
Test: Antibacterial activity against Bacillus subtilis NCIM 2063 at 200 ug/disk after 24 hrs by agar disk diffusion method
Assay type: functional
Details: NCIM 2063, 24 h, read-out: IZ
Summary of the method: as §2
`Cc1ccc(S(=O)(=O)CC(C2C(N)=NC(=S)N=C2N)S(=O)(=O)c2ccc(C)cc2)cc1` (stereo not drawn) gave a zone of inhibition at 200 µg/disc of 22 mm.
With `N=C1ON=C(N)C1C(CC(=O)c1ccccc1)C(=O)c1ccccc1` (stereo not drawn) the zone of inhibition at 200 µg/disc was 27 mm.
`Cc1ccc(C(=O)CC(C(=O)c2ccc(C)cc2)C2C(=N)ON=C2N)cc1` (stereo not drawn) gave a zone of inhibition at 200 µg/disc of 28 mm.

System: Klebsiella pneumoniae
Test: Antibacterial activity against Klebsiella pneumoniae NCIM 2957 at 100 ug/disk after 24 hrs by agar disk diffusion method
Assay type: functional
Details: NCIM 2957, 24 h, read-out: IZ
Summary of the method: as §2
With `Cc1ccc(S(=O)(=O)CC(C2C(N)=NC(=S)N=C2N)S(=O)(=O)c2ccc(C)cc2)cc1` (stereo not drawn) the zone of inhibition at 100 µg/disc was 19 mm.
`N=C1ON=C(N)C1C(CC(=O)c1ccccc1)C(=O)c1ccccc1` (stereo not drawn) gave a zone of inhibition at 100 µg/disc of 23 mm.
`Cc1ccc(C(=O)CC(C(=O)c2ccc(C)cc2)C2C(=N)ON=C2N)cc1` (stereo not drawn) gave a zone of inhibition at 100 µg/disc of 22 mm.

System: Proteus vulgaris
Test: Antibacterial activity against Proteus vulgaris NCIM 2027 at 200 ug/disk after 24 hrs by agar disk diffusion method
Assay type: functional
Details: NCIM 2027, 24 h, read-out: IZ
Summary of the method: as §2
With `Cc1ccc(S(=O)(=O)CC(C2C(N)=NC(=S)N=C2N)S(=O)(=O)c2ccc(C)cc2)cc1` (stereo not drawn) the zone of inhibition at 200 µg/disc was 20 mm.
`N=C1ON=C(N)C1C(CC(=O)c1ccccc1)C(=O)c1ccccc1` (stereo not drawn) gave a zone of inhibition at 200 µg/disc of 24 mm.
For `Cc1ccc(C(=O)CC(C(=O)c2ccc(C)cc2)C2C(=N)ON=C2N)cc1` (stereo not drawn), the zone of inhibition at 200 µg/disc was 23 mm.

System: Radical scavenging activity
Test: Antioxidant activity assessed as DPPH free radical scavenging activity at 100 uM after 20 mins
Assay type: functional
Details: not given
Summary of the method: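 DPPH scavenging: compound solutions were added to DPPH in dioxane/ethanol and kept at ambient temperature for 20 min. Absorbance was read at 517 nm. The test–control difference was expressed as percent DPPH radical scavenging.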
`Cc1ccc(S(=O)(=O)CC(C2C(N)=NC(=S)N=C2N)S(=O)(=O)c2ccc(C)cc2)cc1` (stereo not drawn) gave an inhibition of 38.7%.
For `N=C1ON=C(N)C1C(CC(=O)c1ccccc1)C(=O)c1ccccc1` (stereo not drawn), the inhibition was 42.3%.
Compound `Cc1ccc(C(=O)CC(C(=O)c2ccc(C)cc2)C2C(=N)ON=C2N)cc1` (stereo not drawn) has an inhibition of 58.1%.

System: Fusarium solani
Test: Antifungal activity against Fusarium solani NCIM 1330 at 100 ug/disk after 48 hrs by agar disk diffusion method
Assay type: functional
Details: NCIM 1330, 48 h, read-out: IZ
Summary of the method: as §1
With `Cc1ccc(S(=O)(=O)CC(C2C(N)=NC(=S)N=C2N)S(=O)(=O)c2ccc(C)cc2)cc1` (stereo not drawn) the zone of inhibition at 100 µg/disc was 19 mm.
In the case of `N=C1ON=C(N)C1C(CC(=O)c1ccccc1)C(=O)c1ccccc1` (stereo not drawn), the zone of inhibition at 100 µg/disc is reported as 30 mm.
Compound `Cc1ccc(C(=O)CC(C(=O)c2ccc(C)cc2)C2C(=N)ON=C2N)cc1` (stereo not drawn) has a zone of inhibition at 100 µg/disc of 32 mm.

System: Staphylococcus aureus
Test: Antibacterial activity against Staphylococcus aureus NCIM 5021 at 100 ug/disk after 24 hrs by agar disk diffusion method
Assay type: functional
Details: NCIM 5021, 24 h, read-out: IZ
Summary of the method: as §2
Work on `Cc1ccc(S(=O)(=O)CC(C2C(N)=NC(=S)N=C2N)S(=O)(=O)c2ccc(C)cc2)cc1` (stereo not drawn) yielded a zone of inhibition at 100 µg/disc of 21 mm.
`N=C1ON=C(N)C1C(CC(=O)c1ccccc1)C(=O)c1ccccc1` (stereo not drawn) gave a zone of inhibition at 100 µg/disc of 23 mm.
Compound `Cc1ccc(C(=O)CC(C(=O)c2ccc(C)cc2)C2C(=N)ON=C2N)cc1` (stereo not drawn) has a zone of inhibition at 100 µg/disc of 22 mm.

System: Curvularia lunata
Test: Antifungal activity against Curvularia lunata NCIM 716 at 200 ug/disk after 48 hrs by agar disk diffusion method
Assay type: functional
Details: NCIM 716, 48 h, read-out: IZ
Summary of the method: as §1
For `Cc1ccc(S(=O)(=O)CC(C2C(N)=NC(=S)N=C2N)S(=O)(=O)c2ccc(C)cc2)cc1` (stereo not drawn), the zone of inhibition at 200 µg/disc was 23 mm.
In the case of `N=C1ON=C(N)C1C(CC(=O)c1ccccc1)C(=O)c1ccccc1` (stereo not drawn), the zone of inhibition at 200 µg/disc is reported as 32 mm.
`Cc1ccc(C(=O)CC(C(=O)c2ccc(C)cc2)C2C(=N)ON=C2N)cc1` (stereo not drawn) gave a zone of inhibition at 200 µg/disc of 33 mm.

System: Aspergillus niger
Test: Antifungal activity against Aspergillus niger NCIM 596 at 200 ug/disk after 48 hrs by agar disk diffusion method
Assay type: functional
Details: NCIM 596, 48 h, read-out: IZ
Summary of the method: as §1
Compound `Cc1ccc(S(=O)(=O)CC(C2C(N)=NC(=S)N=C2N)S(=O)(=O)c2ccc(C)cc2)cc1` (stereo not drawn) has a zone of inhibition at 200 µg/disc of 20 mm.
Work on `N=C1ON=C(N)C1C(CC(=O)c1ccccc1)C(=O)c1ccccc1` (stereo not drawn) yielded a zone of inhibition at 200 µg/disc of 29 mm.
Work on `Cc1ccc(C(=O)CC(C(=O)c2ccc(C)cc2)C2C(=N)ON=C2N)cc1` (stereo not drawn) yielded a zone of inhibition at 200 µg/disc of 27 mm.

System: Proteus vulgaris
Test: Antibacterial activity against Proteus vulgaris NCIM 2027 at 100 ug/disk after 24 hrs by agar disk diffusion method
Assay type: functional
Details: NCIM 2027, 24 h, read-out: IZ
Summary of the method: as §2
Work on `Cc1ccc(S(=O)(=O)CC(C2C(N)=NC(=S)N=C2N)S(=O)(=O)c2ccc(C)cc2)cc1` (stereo not drawn) yielded a zone of inhibition at 100 µg/disc of 20 mm.
`N=C1ON=C(N)C1C(CC(=O)c1ccccc1)C(=O)c1ccccc1` (stereo not drawn) showed a zone of inhibition at 100 µg/disc of 21 mm.
In the case of `Cc1ccc(C(=O)CC(C(=O)c2ccc(C)cc2)C2C(=N)ON=C2N)cc1` (stereo not drawn), the zone of inhibition at 100 µg/disc is reported as 21 mm.

System: Staphylococcus aureus
Test: Antibacterial activity against Staphylococcus aureus NCIM 5021 at 200 ug/disk after 24 hrs by agar disk diffusion method
Assay type: functional
Details: NCIM 5021, 24 h, read-out: IZ
Summary of the method: as §2
`Cc1ccc(S(=O)(=O)CC(C2C(N)=NC(=S)N=C2N)S(=O)(=O)c2ccc(C)cc2)cc1` (stereo not drawn) gave a zone of inhibition at 200 µg/disc of 24 mm.
Work on `N=C1ON=C(N)C1C(CC(=O)c1ccccc1)C(=O)c1ccccc1` (stereo not drawn) yielded a zone of inhibition at 200 µg/disc of 26 mm.
`Cc1ccc(C(=O)CC(C(=O)c2ccc(C)cc2)C2C(=N)ON=C2N)cc1` (stereo not drawn) gave a zone of inhibition at 200 µg/disc of 25 mm.

System: Klebsiella pneumoniae
Test: Antibacterial activity against Klebsiella pneumoniae NCIM 2957 at 200 ug/disk after 24 hrs by agar disk diffusion method
Assay type: functional
Details: NCIM 2957, 24 h, read-out: IZ
Summary of the method: as §2
For `Cc1ccc(S(=O)(=O)CC(C2C(N)=NC(=S)N=C2N)S(=O)(=O)c2ccc(C)cc2)cc1` (stereo not drawn), the zone of inhibition at 200 µg/disc was 21 mm.
`N=C1ON=C(N)C1C(CC(=O)c1ccccc1)C(=O)c1ccccc1` (stereo not drawn) showed a zone of inhibition at 200 µg/disc of 25 mm.
For `Cc1ccc(C(=O)CC(C(=O)c2ccc(C)cc2)C2C(=N)ON=C2N)cc1` (stereo not drawn), the zone of inhibition at 200 µg/disc was 24 mm.

System: not listed separately
Test: Antioxidant activity assessed as nitric oxide production at 100 uM after 120 mins by Griess reagent method
Assay type: functional
Details: not given
Summary of the method: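 Nitric oxide assay with Griess read-out. At intervals, 0.5 ml of incubation solution was mixed with 0.5 ml Griess reagent (1% sulfanilamide, 0.1% N-naphthylethylenediamine dihydrochloride, 2% o-phosphoric acid in water). The control received an equal amount of solvent and was handled identically.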
In the case of `Cc1ccc(S(=O)(=O)CC(C2C(N)=NC(=S)N=C2N)S(=O)(=O)c2ccc(C)cc2)cc1` (stereo not drawn), the inhibition is reported as 39.9%.
For `N=C1ON=C(N)C1C(CC(=O)c1ccccc1)C(=O)c1ccccc1` (stereo not drawn), the inhibition was 43.5%.
Compound `Cc1ccc(C(=O)CC(C(=O)c2ccc(C)cc2)C2C(=N)ON=C2N)cc1` (stereo not drawn) has an inhibition of 54.3%.
